Data: paper PMC10205783 (Immuno-Oncology and Technology, 2023)
In brackets after ≈: the same amount, converted by molar mass.

Key:
[1] = First-in-human single ascending oral dose study: safety and pharmacokinetics
[2] = 4-week GLP toxicology study in dogs; type: in vivo
[3] = test system: tumor-infiltrating lymphocyte (TIL) migration; conditions: LPA chemorepulsion of T cells; cited from earlier work
[4] = test system: bleomycin-induced pulmonary fibrosis; assay: Bleomycin-induced pulmonary fibrosis; type: in vivo, C57BL/6 mice
Summary of the method: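 Anaesthetised male C57BL/6 mice given intranasal bleomycin (0.6 mg/ml) or saline. Test compound 10 mg/kg or methocel/PBS vehicle by oral gavage twice daily from day 0 for 21 days; body weight monitored. Day 21: terminal plasma; BALF by two ice-cold saline lavages via tracheal cannula, supernatant after centrifugation. LPA species by LC-MS/MS; Mann–Whitney test.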

circulating LPA C18:2 [5] = assay: First-in-human single ascending oral dose study: LPA C18:2 pharmacodynamics; type: in vivo, healthy male volunteers
[6] = Pharmacokinetics in male CD1 mice: plasma exposure after oral gavage; type: in vivo; conditions: male CD1 mice, 3, 10 and 30 mg/kg oral gavage
hERG tail current = hERG tail current (Homo sapiens, UniProt Q12809); assay: GLP hERG assay; type: cell-based
hERG tail current, sequence (Q12809 whole entry): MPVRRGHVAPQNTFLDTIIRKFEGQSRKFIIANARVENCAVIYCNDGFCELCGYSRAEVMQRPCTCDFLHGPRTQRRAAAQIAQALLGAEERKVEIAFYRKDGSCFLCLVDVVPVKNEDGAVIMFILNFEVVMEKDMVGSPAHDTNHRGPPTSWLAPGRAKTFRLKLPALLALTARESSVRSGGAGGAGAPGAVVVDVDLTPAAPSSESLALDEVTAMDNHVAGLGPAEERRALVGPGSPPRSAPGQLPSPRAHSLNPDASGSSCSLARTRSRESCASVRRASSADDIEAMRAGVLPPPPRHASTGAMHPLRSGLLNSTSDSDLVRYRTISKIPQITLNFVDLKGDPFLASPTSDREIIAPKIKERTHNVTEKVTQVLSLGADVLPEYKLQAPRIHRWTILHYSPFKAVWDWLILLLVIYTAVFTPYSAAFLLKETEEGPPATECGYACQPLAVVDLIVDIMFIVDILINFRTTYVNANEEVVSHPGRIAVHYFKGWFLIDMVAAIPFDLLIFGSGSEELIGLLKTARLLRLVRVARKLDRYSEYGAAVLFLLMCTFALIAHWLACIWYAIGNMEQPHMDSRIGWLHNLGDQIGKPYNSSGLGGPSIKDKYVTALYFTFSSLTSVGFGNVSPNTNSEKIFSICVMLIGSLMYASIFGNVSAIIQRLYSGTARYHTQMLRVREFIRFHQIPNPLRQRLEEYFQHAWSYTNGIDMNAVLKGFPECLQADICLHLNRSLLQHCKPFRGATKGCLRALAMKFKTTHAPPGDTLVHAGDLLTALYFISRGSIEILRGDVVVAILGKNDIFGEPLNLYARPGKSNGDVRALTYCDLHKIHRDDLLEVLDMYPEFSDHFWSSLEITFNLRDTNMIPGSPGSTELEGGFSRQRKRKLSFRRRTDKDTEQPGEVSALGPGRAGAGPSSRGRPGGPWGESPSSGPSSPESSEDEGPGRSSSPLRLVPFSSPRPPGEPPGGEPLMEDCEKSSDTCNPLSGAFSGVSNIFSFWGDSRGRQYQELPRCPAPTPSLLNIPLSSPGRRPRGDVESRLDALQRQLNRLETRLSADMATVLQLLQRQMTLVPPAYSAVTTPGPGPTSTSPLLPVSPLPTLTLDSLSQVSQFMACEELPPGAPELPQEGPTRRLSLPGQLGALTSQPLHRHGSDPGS

In vitro toxicology = conditions: based on absence of in vitro toxicology findings
5-HT2B = 5-HT2B (Homo sapiens, UniProt P41595); assay: 5-HT2B antagonist confirmation; type: biochemical
5-HT2B, sequence (P41595 whole entry, species assumed): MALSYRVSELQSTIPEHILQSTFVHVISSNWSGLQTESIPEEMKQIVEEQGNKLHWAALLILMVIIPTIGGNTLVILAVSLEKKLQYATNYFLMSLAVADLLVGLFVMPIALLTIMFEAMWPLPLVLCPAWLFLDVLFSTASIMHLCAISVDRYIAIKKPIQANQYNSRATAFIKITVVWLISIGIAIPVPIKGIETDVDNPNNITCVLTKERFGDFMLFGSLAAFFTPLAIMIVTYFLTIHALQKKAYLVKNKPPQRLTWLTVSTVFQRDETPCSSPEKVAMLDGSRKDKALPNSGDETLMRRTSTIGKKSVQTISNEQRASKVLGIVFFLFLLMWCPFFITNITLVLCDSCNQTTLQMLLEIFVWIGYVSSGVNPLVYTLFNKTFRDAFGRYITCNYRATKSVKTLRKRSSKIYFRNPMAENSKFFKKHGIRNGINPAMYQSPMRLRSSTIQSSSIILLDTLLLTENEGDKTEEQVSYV

4T1 tumors = assay: 4T1 metastasis assay with resection of the primary tumor; type: in vivo, BALB/c mice
Summary of the method: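 Female BALB/c mice implanted surgically with 4T1 cells in the mammary fat-pad, n = 12 per group. Primary tumour resected at day 15 and weighed. Test compound 100 mg/kg b.i.d. by oral gavage. Lungs and bone marrow harvested 20 days after resection. Lungs fixed and H&E-stained for metastases. Bone marrow flushed from hind limbs, cultured in complete medium with 6-thioguanine 10 μg/ml, colonies crystal violet-stained.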

[7] = 4-week GLP toxicology study in rats; type: in vivo
[8] = test system: stimulated human primary cells (lung epithelial cells and fibroblasts; lung fibroblasts only; renal epithelial cells with lung fibroblasts); assay: BioMAP Fibrosis phenotypic screening panel; type: cell-based; conditions: 6 μM, 48 h, TGF-β and TNF-α stimulated co-cultures
Summary of the method: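 Three co-culture systems of human primary cells: lung epithelial cells with lung fibroblasts, lung fibroblasts alone, renal epithelial cells with lung fibroblasts. Cells stimulated with TGF-β and TNF-α, then exposed 48 h to test compound at 0.24, 1.2 and 6 μM. Biomarkers quantified by ELISA. Significance envelope: 95% CI bounds of historical vehicle controls.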

[9] = test system: LPA1, LPA2, LPA3, LPA5, S1P1, S1P2, SP3, S1P4 and S1P5; SafetyScreen44 panel; assay: Off-target profiling on lipid receptor panel and SafetyScreen44 panel; type: binding
[10] = test system: cardiovascular and neurobehavioral functions; assay: GLP safety pharmacology, cardiovascular and neurobehavioral functions in dogs; type: in vivo
respiratory functions = assay: GLP safety pharmacology, respiratory functions in rats; type: in vivo
[11] = target: 5-hydroxytryptamine 2B (5-HT2B) receptor (Homo sapiens, UniProt P41595); assay: 5-HT2B receptor binding; conditions: only hit of the panels
5-hydroxytryptamine 2B (5-HT2B) receptor, sequence (P41595 whole entry): as the sequence (P41595 whole entry, species assumed) above
circulating LPA C18:2 [12] = assay: Pharmacodynamics in male CD1 mice: circulating LPA C18:2 after oral dose; type: in vivo
E0771 tumors = assay: E0771 orthotopic breast cancer model; type: in vivo, C57BL/6 mice
[13] = test system: bleomycin-induced pulmonary fibrosis; conditions: mouse; cited from earlier work
[14] = phase II, IPF patients, cited from earlier work
[15] = single oral dose, healthy male volunteers
[16] = 4T1, 20 days after removal of primary tumor

Compound: C[C@H](NC(=O)CCc1nc2cccnc2n1Cc1ccc(OC(F)(F)F)cc1)c1ccc(Cl)cc1 [IOA-289]
- Tmax ([1]; male, human, in vivo, po): 1 h
- maximum plasma concentrations versus dose ([1]; single ascending oral doses, five cohorts): increased dose proportionally
- adverse events [1, 15]: no adverse events reported
- safety and tolerability [1, 15]: well tolerated
- NOAEL at 4 weeks ([2]; dog, in vivo, po): 60 mg/kg/day
- main target organs for toxicity ([2]; dogs): the gastrointestinal tract, the liver, the bladder and the parotid gland
- TIL migration in vitro [3]: can rescue
- LPA C18:2 levels in BALF ([4]; BLM model, day 21): significantly reduced
- LPA C18:2 levels in plasma ([4]; BLM model, day 21): significantly reduced
- severity of the BLM model followed by body weight ([4]; compared with vehicle treatment): alleviated the severity substantially
- IC50 (circulating LPA C18:2 [5]; Homo sapiens, po, read-out: IC50 on % LPA C18:2 reduction from baseline): 0.015 µg/mL (≈ 0.0298 µM)
- circulating levels of LPA C18:2 (circulating LPA C18:2 [5]; maximal inhibition at cohorts 4 and 5 dose levels): dose-related decrease
- time of peak inhibition of LPA C18:2 after dose (circulating LPA C18:2 [5]; single oral dose): 1 to 2 h
- plasma exposure [6]: dose-proportional increase
- IC50 (hERG tail current): 1.03 µM
- risk for genotoxicity, phototoxicity and cytotoxicity (In vitro toxicology): low risk
- IC50 (5-HT2B): 2.5 µM
- bone metastases (colony formation assay from bone marrow) (4T1 tumors; [16]): marked reduction
- metastatic burden in lungs (histology) (4T1 tumors; [16]): marked reduction
- primary tumor growth (4T1 tumors; 4T1, primary tumor resected at day 15): no effect
- NOAEL at 4 weeks ([7]; rat, in vivo, po): 300 mg/kg/day
- main target organs for toxicity ([7]; rats, all findings reversible): the liver, the bone marrow and the stomach in both sexes and additionally the kidneys, the testes and thyroids in males
- activity of EGFR [8]: significantly decreased
- activity of MCP-1 [8]: significantly decreased
- activity of collagen III (Col-III) [8]: significantly decreased
- activity of sIL-6 [8]: significantly decreased
- activity of sIL-8 [8]: significantly decreased
- activity of sVEGF [8]: significantly decreased
- activity of αSMA [8]: significantly decreased
- off-target interactions [9]: no to minimal potential off-target interactions
- effects on cardiovascular (including QTc changes) and neurobehavioral functions [10]: no relevant effects
- effects on respiratory functions (respiratory functions): no relevant effects
- binding to 5-HT2B receptor [11]: sub-micromolar binding
- ED50 (circulating LPA C18:2 [12]; Mus musculus, po, 1 h, read-out: ED50, reduction of circulating LPA C18:2): ~3 mg/kg
- reduction of circulating LPA C18:2 (circulating LPA C18:2 [12]; male CD1 mice, 3, 10 and 30 mg/kg oral gavage): dose-dependent reduction
- tumor growth (E0771 tumors; E0771, 30 mg/kg b.i.d. oral from day 3 to day 40, compared with control group): reduced the tumor growth
- complete tumor eradication (E0771 tumors; E0771, n = 10 per group): complete tumor eradication in two mice

Compound: CCc1nc2c(C)cc(N3CCN(CC(=O)N4CC(O)C4)CC3)cn2c1N(C)c1nc(-c2ccc(F)cc2)c(C#N)s1 [ziritaxestat, 2-[[2-ethyl-6-[4-[2-(3-hydroxyazetidin-1-yl)-2-oxo-ethyl]piperazin-1-yl]-8-methyl-imidazo[1,2-a]pyridin-3-yl]-methyl-amino]-4-(4-fluorophenyl)thiazole-5-carbonitrile]
- efficacy in bleomycin-induced pulmonary fibrosis model [13]: demonstrated efficacy
- plasma LPA C18:2 levels ([14]; 12 weeks): reducing
- tolerability ([14]; 12 weeks): well tolerated
- forced vital capacity ([14]; after 12 weeks of treatment): stabilizing
